According to ChEMBL document CHEMBL1153088, “Discovery of benzo[g]indol-3-carboxylates as potent inhibitors of microsomal prostaglandin E(2) synthase-1” (Bioorg Med Chem, 2009):
Values belong to the molecule of their own block, whether it stands above or below them. Calls of active or inactive are those of the source. The calls are words filed in the database; no cut-off is given here.

How the values were obtained:
[1] = molecular target: T1, Prostaglandin G/H synthase 1 (Ovis aries) (UniProt P05979); assay: Inhibition of ovine COX1 assessed as residual enzyme activity at 10 uM relative to untreated control
T1 sequence (whole entry): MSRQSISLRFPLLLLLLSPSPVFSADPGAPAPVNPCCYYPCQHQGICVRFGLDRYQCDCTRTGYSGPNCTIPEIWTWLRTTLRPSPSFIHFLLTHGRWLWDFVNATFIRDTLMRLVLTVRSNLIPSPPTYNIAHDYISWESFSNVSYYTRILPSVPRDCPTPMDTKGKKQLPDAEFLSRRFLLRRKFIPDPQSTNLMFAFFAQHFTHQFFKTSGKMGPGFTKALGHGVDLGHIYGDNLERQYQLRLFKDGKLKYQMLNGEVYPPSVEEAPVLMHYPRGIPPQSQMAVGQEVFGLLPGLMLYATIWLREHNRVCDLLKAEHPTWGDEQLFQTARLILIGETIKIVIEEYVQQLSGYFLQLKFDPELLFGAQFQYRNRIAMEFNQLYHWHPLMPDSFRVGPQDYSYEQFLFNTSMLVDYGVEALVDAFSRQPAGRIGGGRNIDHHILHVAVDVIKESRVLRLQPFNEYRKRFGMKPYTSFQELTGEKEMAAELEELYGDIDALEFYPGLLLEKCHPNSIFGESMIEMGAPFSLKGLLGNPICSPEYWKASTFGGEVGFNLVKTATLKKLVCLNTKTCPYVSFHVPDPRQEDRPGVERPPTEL
How it was run: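 Purified ovine COX-1 (50 units) in 1 ml of 100 mM Tris pH 8 containing 5 mM glutathione, 5 µM hemoglobin and 100 µM EDTA was preincubated with compound for 5 min at 4 °C and prewarmed 60 s at 37 °C. The reaction was started with 5 µM AA and run 5 min at 37 °C, and 12-HHT was analysed by HPLC.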

[2] = molecular target: T2, Prostaglandin E synthase (Homo sapiens) (UniProt O14684); assay: Inhibition of mPGES1 in IL1-beta induced human A549 cell microsomal membrane at 10 uM assessed as enzyme residual activity by PGE2 formation assay relative to untreated control; format: microsomes; conditions: Microsome
T2 sequence (whole entry): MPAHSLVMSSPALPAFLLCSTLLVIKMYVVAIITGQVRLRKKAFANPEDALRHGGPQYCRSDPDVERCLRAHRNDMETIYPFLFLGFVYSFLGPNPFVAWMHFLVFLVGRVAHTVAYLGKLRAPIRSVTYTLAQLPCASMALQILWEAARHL
How it was run: (§1)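 Microsomes from A549 cells treated with IL-1β (1 ng/ml, 72 h) were used at 50 µg/ml in 0.1 M potassium phosphate pH 7.4 with 2.5 mM glutathione. Compound (DMSO 1% final) was preincubated 15 min at 4 °C, then PGH2 was added (20 µM final) for 1 min at 4 °C.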

Prostaglandin E synthase = molecular target: T3, Prostaglandin E synthase (Homo sapiens, UniProt O14684); assay: Inhibition of mPGES1 in IL1-beta induced human A549 cell microsomal membrane assessed as blockade of conversion of PGH2 to PGE2; format: microsomes, Microsome; how it was run: as §1
T3 sequence (O14684 whole entry): T2 sequence (whole entry)

[3] = molecular target: T2, Prostaglandin E synthase (Homo sapiens); assay: Inhibition of mPGES1 in IL1-beta induced human A549 cells assessed as PGE2 production at 30 uM preincubated for 10 mins; format: cell-based; parameters: scale not given: the % may be the effect or the level left
How it was run: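 Intact IL-1β-induced A549 cells (4×10^6/ml PBS, 1 mM CaCl2) were preincubated with compound (DMSO ≤0.3%) for 10 min at 37 °C. [3H]PGE2 was separated by RP-18 SPE/HPLC and counted by liquid scintillation.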

Rattus norvegicus [4] = assay: Antiinflammatory activity in Wistar Han rat assessed as reduction in inflammatory cell numbers at 5 mg/kg, ip administered 30 mins before carrageenan challenge; format: functional, organism-based; parameters: dose 5 mg/kg
Rattus norvegicus [5] = assay: Antiinflammatory activity in Wistar Han rat assessed as reduction in exudate volume at 5 mg/kg, ip administered 30 mins before carrageenan challenge; format: functional, organism-based; parameters: dose 5 mg/kg
Mus musculus [6] = assay: Antiinflammatory activity in CD1 mouse assessed as inhibition of carrageenan-induced paw edema at 5 mg/kg, ip administered 30 mins before carrageenan challenge relative to untreated control; format: functional; conditions: route intraperitoneal
How it was run: (§2)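 Male adult CD1 mice, n=10 per group, given the compound ip (vehicle 2% DMSO) 30 min before subplantar 1% λ-carrageenan in saline (0.05 ml). Paw volume was measured double blind by hydroplethysmometer just before injection and at 2, 4 and 6 h. Inhibition was taken at the 4 h reading versus vehicle.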

[7] = molecular target: T2, Prostaglandin E synthase (Homo sapiens); conditions: A549, Microsome, 3 uM
[8] = molecular target: T2, Prostaglandin E synthase (Homo sapiens); conditions: A549, Microsome, 30 uM
[9] = molecular target: T2, Prostaglandin E synthase (Homo sapiens); conditions: A549, Microsome, 0.3 uM
[10] = molecular target: T2, Prostaglandin E synthase (Homo sapiens); conditions: A549, Microsome, 3 uM; remark: listed apart in the source
[11] = molecular target: Prostaglandin G/H synthase 1 (Homo sapiens) (UniProt P23219); assay: Inhibition of COX1 in platelets assessed as inhibition of 12-HHT formation at 10 uM by RP-HPLC
Chain of Prostaglandin G/H synthase 1 (Homo sapiens) (P23219 whole entry): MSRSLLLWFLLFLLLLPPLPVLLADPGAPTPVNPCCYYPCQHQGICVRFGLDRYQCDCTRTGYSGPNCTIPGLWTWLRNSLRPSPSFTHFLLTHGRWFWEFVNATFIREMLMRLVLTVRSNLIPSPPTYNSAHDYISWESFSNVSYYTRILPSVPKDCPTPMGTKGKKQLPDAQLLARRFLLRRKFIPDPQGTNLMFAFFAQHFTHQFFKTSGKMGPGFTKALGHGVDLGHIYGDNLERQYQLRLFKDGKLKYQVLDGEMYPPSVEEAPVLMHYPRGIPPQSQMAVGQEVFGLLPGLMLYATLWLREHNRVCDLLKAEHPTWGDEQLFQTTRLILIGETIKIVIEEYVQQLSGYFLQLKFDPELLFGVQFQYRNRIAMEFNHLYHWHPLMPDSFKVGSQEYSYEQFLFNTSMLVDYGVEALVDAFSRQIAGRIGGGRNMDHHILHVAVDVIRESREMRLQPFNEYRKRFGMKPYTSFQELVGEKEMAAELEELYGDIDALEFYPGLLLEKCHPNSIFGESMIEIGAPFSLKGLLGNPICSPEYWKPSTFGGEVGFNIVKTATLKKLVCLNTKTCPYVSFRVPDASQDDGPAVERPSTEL
How it was run: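 Freshly isolated human platelets (10^8/ml PBS with 1 mM CaCl2) were preincubated with compound (DMSO ≤0.3%), then stimulated with 5 µM AA for 5 min at 37 °C. 12-HHT was extracted and quantified by RP-HPLC. Mean ± SE, n=3–5.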

Mus musculus [12] = assay: Antiinflammatory activity in CD1 mouse assessed as inhibition of carrageenan-induced paw edema at 4 mg/kg, ip administered 30 mins before carrageenan challenge relative to untreated control; format: functional; conditions: route intraperitoneal; how it was run: as §2
Rattus norvegicus [13] = assay: Antiinflammatory activity in Wistar Han rat assessed as reduction in inflammatory cell numbers at 4 mg/kg, ip administered 30 mins before carrageenan challenge; format: functional, organism-based; parameters: dose 4 mg/kg
[14] = molecular target: T4, Prostaglandin G/H synthase 2 (Homo sapiens) (UniProt P35354); assay: Inhibition of COX2 in IL1-beta induced human A549 cells assessed as 6-keto-PGF1-alpha formation up to 30 uM preincubated for 15 mins by ELISA; format: cell-based
T4 sequence (whole entry): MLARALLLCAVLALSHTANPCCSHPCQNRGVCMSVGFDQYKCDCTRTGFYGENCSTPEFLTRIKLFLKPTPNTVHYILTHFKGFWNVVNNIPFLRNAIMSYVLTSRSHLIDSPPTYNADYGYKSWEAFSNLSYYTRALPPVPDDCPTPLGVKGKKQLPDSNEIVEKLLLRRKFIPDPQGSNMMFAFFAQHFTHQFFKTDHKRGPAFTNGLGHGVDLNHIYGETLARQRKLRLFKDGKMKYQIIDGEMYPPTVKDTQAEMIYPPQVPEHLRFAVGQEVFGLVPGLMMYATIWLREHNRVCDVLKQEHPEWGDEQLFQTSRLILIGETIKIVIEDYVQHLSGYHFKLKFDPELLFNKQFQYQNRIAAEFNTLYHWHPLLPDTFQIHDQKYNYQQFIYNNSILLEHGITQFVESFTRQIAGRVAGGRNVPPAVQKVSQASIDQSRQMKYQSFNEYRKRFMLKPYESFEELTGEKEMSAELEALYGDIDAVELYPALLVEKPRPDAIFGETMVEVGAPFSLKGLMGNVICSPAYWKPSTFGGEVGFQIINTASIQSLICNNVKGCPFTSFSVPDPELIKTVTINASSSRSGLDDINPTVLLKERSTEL
How it was run: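 A549 cells were induced with IL-1β (1 ng/ml, 72 h, 2% FCS). Cells at 5×10^6 per ml PBS with 1 mM CaCl2 were preincubated 15 min at 37 °C, then given 30 µM AA for 15 min at 37 °C, and the reaction was stopped on ice. Released 6-keto PGF1α was measured by monoclonal-antibody ELISA with β-galactosidase tracer read at 550 nm.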

Rattus norvegicus [15] = assay: Antiinflammatory activity in Wistar Han rat assessed as LTB4 level at 4 mg/kg, ip administered 30 mins before carrageenan challenge (reference value: 1.17 +/- 0.21 ng); format: functional; conditions: route intraperitoneal
Rattus norvegicus [16] = assay: Antiinflammatory activity in Wistar Han rat assessed as 6-Keto PGF1alpha level at 4 mg/kg, ip administered 30 mins before carrageenan challenge (reference value: 3.00 +/- 1.02 ng); format: functional; conditions: route intraperitoneal
Rattus norvegicus [17] = assay: Antiinflammatory activity in Wistar Han rat assessed as PGE2 level at 4 mg/kg, ip administered 30 mins before carrageenan challenge (reference value: 2.79 +/-0.39 ng); format: functional; conditions: route intraperitoneal
Mus musculus [18] = assay: Antiinflammatory activity in CD1 mouse assessed as inhibition of carrageenan-induced paw edema at 1 mg/kg, ip administered 30 mins before carrageenan challenge relative to untreated control; format: functional; conditions: route intraperitoneal; how it was run: as §2
Rattus norvegicus [19] = assay: Antiinflammatory activity in Wistar Han rat assessed as reduction in exudate volume at 4 mg/kg, ip administered 30 mins before carrageenan challenge; format: functional, organism-based; parameters: dose 4 mg/kg
A549 = assay: Toxicity in human A549 cells assessed as reduction of cell viability by MTT assay; format: cell-based
How it was run: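 A549 cells (4×10^4 per 100 µl) were plated for 16 h, then exposed to compounds at 30 µM (DMSO ≤0.3%) for 5 h. MTT was added for 4 h, formazan was solubilized in 10% SDS/20 mM HCl, and absorbance at 595 nm was read relative to vehicle-treated cells.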

Mus musculus [20] = assay: Antiinflammatory activity in CD1 mouse assessed as inhibition of carrageenan-induced paw edema at 0.25 mg/kg, ip administered 30 mins before carrageenan challenge relative to untreated control; format: functional; conditions: route intraperitoneal; how it was run: as §2

- inhibition [1]: inactive
- Activity [2]: 25%
- IC50 (Prostaglandin E synthase): 3100 nM
SMILES: CCOC(=O)c1c(Cc2cccc(Cl)c2)n(-c2ccc(-c3ccccc3)cc2)c2ccc(O)cc12

- Activity [1]: 89%
SMILES: CCOC(=O)c1c(Cc2cccc(OC)c2)[nH]c2c1cc(O)c1ccccc12

SMILES: CCOC(=O)c1c(Cc2cccc(Cl)c2)n(Cc2ccccc2)c2c1cc(O)c1ccccc12
- Activity [3]: 35%
- inhibition [2]: inactive

- Activity [1]: 66%
- Activity [2]: 28%
- IC50 (Prostaglandin E synthase): 2800 nM
SMILES: CCOC(=O)c1c(Cc2cccc(Cl)c2)[nH]c2c1cc(O)c1ccc(-c3ccccc3)cc12

SMILES: COc1ccc2c(c1)c(CC(=O)O)c(C)n2C(=O)c1ccc(Cl)cc1 [INDOMETHACIN]
- inhibition (Rattus norvegicus [4]): Active
- inhibition (Rattus norvegicus [5]): Active
- inhibition in vivo at 5 mg/kg (Mus musculus [6]): 57%

- inhibition [1]: inactive
SMILES: CCOC(=O)c1c(Cc2cccc(Cl)c2)[nH]c2c1cc(O)c1cc(OC)c(OC)cc12

- Activity [2]: 83%
SMILES: CCOC(=O)c1c(Nc2cccc(Cl)c2)[nH]c2ccc(O)cc12

- inhibition [7]: Active
- inhibition [8]: 82%
- inhibition [9]: inactive
- Activity [1]: 42%
- inhibition [10]: Active
- Activity [3]: 37%
SMILES: CC(C)c1ccc2c(c1)c(SC(C)(C)C)c(CC(C)(C)C(=O)O)n2Cc1ccc(Cl)cc1

- inhibition [11]: 43%
- inhibition [14]: inactive
- Activity [1]: 12%
SMILES: CCOC(=O)c1c(Cc2cccc(Cl)c2)[nH]c2c1cc(O)c1ccccc12
- inhibition in vivo at 4 mg/kg (Mus musculus [12]): 61%
- inhibition (Rattus norvegicus [13]): Active
- Activity (Rattus norvegicus [15]): 0.6 ng
- Activity (Rattus norvegicus [16]): 2.02 ng
- Activity (Rattus norvegicus [17]): 1.3 ng
- inhibition in vivo at 1 mg/kg (Mus musculus [18]): 53%
- inhibition (Rattus norvegicus [19]): Active
- Activity (A549): Non-toxic
- inhibition in vivo at 0.25 mg/kg (Mus musculus [20]): 37%
